Activity data for one compound are collected here from ChEMBL document CHEMBL1145477, “Activity of T-1106 in a hamster model of yellow Fever virus infection” (Antimicrob Agents Chemother, 2007).

Assay type in all cases: functional
Experiment [1] concerns Yellow fever virus. The experiment is described as follows: Antiviral activity against YFV Jimenez infected in Syrian golden hamster assessed as weight change at 50 mg/kg, po bid for 7 days.
In experiment [2] the test system is Yellow fever virus. The experiment is described as follows: Antiviral activity against YFV Jimenez infected in Syrian golden hamster assessed as mean day to death after 21 days post-infection at 50 mg/kg, ip bid for 7 days. The settings on record: route intraperitoneal.
For experiment [3], the system named is Yellow fever virus. Nature of the experiment: Antiviral activity against YFV Jimenez infected in Syrian golden hamster liver treated 4 hrs before viral challenge assessed as mean day to death at 50 mg/kg/day, ip bid for 8 days. As to conditions: route intraperitoneal.
In experiment [4] the test system is Yellow fever virus. The experiment is described as follows: Antiviral activity against YFV Jimenez infected in Syrian golden hamster assessed as serum alanine aminotransferase at 50 mg/kg, ip bid for 7 days. As to conditions: route intraperitoneal. In a few lines: (§1)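 YFV (Jimenez)-infected female hamsters were treated b.i.d. i.p. or p.o. Serum was drawn by ocular sinus at 6 dpi. ALT was read with a colorimetric kit adapted to microplates: substrate plus serum for 30 min at 37°C, then colour reagent and developer, absorbance at 505 nm. Values are IU/liter against saline controls.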

Experiment [5] deals with Yellow fever virus. Nature of the experiment: Antiviral activity against YFV Jimenez infected in Syrian golden hamster liver treated 4 hrs before viral challenge assessed as alanine aminotransferase at 50 mg/kg/day, ip bid for 8 days. The settings on record: route intraperitoneal. The method in brief: as §1

Consider `NC(=O)c1ncn([C@@H]2O[C@H](CO)[C@@H](O)[C@H]2O)n1` [RIBAVIRIN], for which the Activity in experiment [1] amounted to 1.3 g; in experiment [2] it was 6 days; in experiment [3] it was 6 days; in experiment [4], 120 IU/L; in experiment [5] it was 120 IU/L.
